Bioassay records from PubChem.
Only some compounds are listed: those with a hit (about 4.3% of all), similar ones and a draw of the others.
ALR H2O2 inh = human ALR oxidase inhibition via reduced H2O2. P55789. purified ALR, DTT oxidation, H2O2 HRP-luminol luminescence. inhibition, % (concentration not given with the values). 290,000 tested, 3.8% active. AID 485317;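 active = mean replicate inhibition above about 79%, with every replicate also reaching it, limit read from the data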
Target sequence (P55789 whole entry, looked up): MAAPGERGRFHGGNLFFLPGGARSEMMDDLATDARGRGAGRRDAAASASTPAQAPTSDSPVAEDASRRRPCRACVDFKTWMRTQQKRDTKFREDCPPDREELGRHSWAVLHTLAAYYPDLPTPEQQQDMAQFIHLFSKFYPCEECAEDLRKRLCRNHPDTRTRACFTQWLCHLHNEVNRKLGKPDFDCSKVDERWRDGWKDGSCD
CAL PDZ FP-1 = inhibitors of human CAL PDZ peptide binding | inhibition, % at 24.9 µM | Q9HD26 | 300,000 tested, 0.92% active | purified CAL PDZ, TMR-peptide fluorescence polarization, 1 h;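 active = mean inhibition of at least 30% with at least half of replicates also reaching 30%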;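 note: 0% = DMSO neutral control and 100% = excess unlabeled competitor peptide PRC23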
CAL PDZ FP-2 = blocks peptide binding to human CAL PDZ domain; purified CAL PDZ, TMR-peptide fluorescence polarization, 1 h; inhibition, % at 20 µM; 330,000 tested, 0.02% active;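 active = highest replicate inhibition of at least 40%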;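 note: plate controls were DMSO neutral control wells for no effect and unlabeled competitor peptide control wells for full effect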
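Material: tagged CAL PDZ domain; buffer or medium: 25 mM sodium phosphate pH 7.4, 150 mM NaCl, TCEP, IgG, Thesit; compound dosing: single point, 20 µM; schedule: 1 h incubation at room temperature before polarization reading; measured by: FP readout, S and P plane fluorescence; read-out basis: percent inhibition from loss of millipolarization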
DYRK1A inh = inhibitors of rat Dyrk1A kinase. Q63470. AID 504441. inhibition, % at 12.5 µM. ADP-Glo luminescence, NFATc1 peptide. 310,000 tested, 0.43% active; in the data active = inhibition above about 50%;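 note: plate controls were vehicle with enzyme for no effect and no enzyme for full effect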
Rtt109 HAT inh = inhibitors of Candida albicans Rtt109/Vps75 histone acetyltransferase. inhibition, % at 34.9 µM. AID 540336. purified Rtt109/Vps75, ThioGlo CoA-SH fluorescence, 4 h. Q5AAJ8. 330,000 tested, 0.16% active;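 active = inhibition of at least 50% in every replicate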
Target sequence (Q5AAJ8 whole entry, looked up): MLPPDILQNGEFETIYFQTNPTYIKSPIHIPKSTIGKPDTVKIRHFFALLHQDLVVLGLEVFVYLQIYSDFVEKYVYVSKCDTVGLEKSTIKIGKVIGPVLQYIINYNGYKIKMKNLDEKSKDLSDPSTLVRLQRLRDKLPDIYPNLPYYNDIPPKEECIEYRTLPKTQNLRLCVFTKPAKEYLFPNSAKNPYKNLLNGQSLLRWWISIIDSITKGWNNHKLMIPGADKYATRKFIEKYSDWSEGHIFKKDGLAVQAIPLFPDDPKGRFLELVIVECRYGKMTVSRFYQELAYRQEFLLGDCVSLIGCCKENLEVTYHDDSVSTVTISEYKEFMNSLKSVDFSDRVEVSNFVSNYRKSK
* = called active by the depositor; i = inactive; nt = not tested or not shown.

SMILES | ALR H2O2 inh | CAL PDZ FP-1 | CAL PDZ FP-2 | DYRK1A inh | Rtt109 HAT inh
COc1ccc(CC(=O)NCCc2ccc(OC)c(OC)c2)cc1 | -29 | 0 | 0 | 2 | -1
O=c1cc(CN2CCN(Cc3ccccc3)CC2)c2ccc(O)cc2o1 | 0 | -3 | -1 | 4 | i
CC(C)CNc1nc(Oc2ccc(=O)[nH]n2)nc(N2CCOCC2)n1 | 28 | -1 | 0 | 1 | -4
CC(C)c1ccc(Nc2nc(Cl)nc(NCCO)n2)cc1 | 97* | -4 | -2 | 2 | -4
COc1cccc(C2C(C(=O)c3cc4ccccc4o3)=C(O)C(=O)N2c2cc(C)on2)c1 (centres undefined) | 98* | -3 | -4 | -5 | -3
Cc1oc(-c2ccccc2Cl)nc1CS(=O)CC(=O)NCc1ccco1 (centres undefined) | 98* | nt | -1 | 3 | -1
CC1(c2ccccc2)NC(=O)N(CC(=O)Nc2ccc(S(=O)(=O)Nc3ncccn3)cc2)C1=O (centres undefined) | 98* | -3 | -2 | 10 | 33
O=C(OCC(=O)N1CCOCC1)c1cccc(S(=O)(=O)N2CCCc3ccccc32)c1 | nt | -2 | 0 | nt | -3
Cc1n[nH]c(=O)c2c(NC(=O)CSc3c(Cl)cccc3Cl)oc(C)c12 | -17 | -4 | -2 | -1 | nt
Cn1c(N)c(C(=O)CCl)c(=O)n(Cc2ccccc2)c1=O | 99* | -2 | 0 | nt | -8
COc1ccc(/C(N)=N/OC(=O)CC2CCCCC2)cc1 | 4 | 1 | -5 | -5 | 1
CCCc1cc(=O)oc2cc(OCC(=O)NCCc3c[nH]c4ccccc34)ccc12 | -3 | 2 | 0 | 8 | 8
COC(=O)c1cc2ccccc2c(-c2c(OC)c(C(=O)OC)cc3ccccc23)c1OC | -1 | -4 | 0 | -1 | 11
CC(C)(C)c1cc[n+](CC(=O)Nc2cc(C(F)(F)F)ccc2N2CCOCC2)cc1 | -7 | nt | -1 | -4 | -1
Nc1nc(CCl)nc(Nc2ccccc2)n1 | 87* | -2 | -3 | -1 | 7
COc1ccc2c(c1OC)C(=O)N1N=C(c3ccc(-c4ccccc4)cc3)CC21 (centres undefined) | nt | 2 | -7 | 3 | -3
CC(C)(CO)Nc1nc(Cl)nc(NC2CCCCC2)n1 | -3 | -2 | 0 | -1 | 0
Cc1ccc(NC(=O)CSC2=Nc3ccccc3C3CC=NN23)c(C)c1 (centres undefined) | 7 | -2 | -3 | 1 | -2
O=C(CSc1nc2[nH]c(=O)cc(O)c2s1)Nc1ccc(Br)cc1 | 82* | 0 | -3 | 2 | 0
Cc1oc(-c2ccccc2F)nc1CSCC(=O)NCc1ccc2c(c1)OCO2 | 98* | nt | -1 | 4 | 1
CC(C)N1C(=O)CC(Nc2ccc(N3CCOCC3)cc2)C1=O (centres undefined) | 99* | -9 | -1 | 2 | 3
COC(=O)c1c(NS(=O)(=O)Cc2ccccc2)sc2c1CCCC2 | 91* | -4 | -2 | 3 | -1
COc1cc(-c2cc(C(=O)Nc3nc4ccccc4s3)c3ccccc3n2)cc(OC)c1OC | -3 | 87* | -2 | 1 | -21
CCCOc1ccc(C(=O)Nc2ccc(S(=O)(=O)Nc3cc(C)nc(C)n3)cc2)cc1 | 96* | 0 | -3 | -4 | 15
COc1ccc2c(OC)c3ccoc3nc2c1OC | -22 | -6 | -2 | 0 | -7
SMILES | ALR H2O2 inh | CAL PDZ FP-1 | CAL PDZ FP-2 | DYRK1A inh | Rtt109 HAT inh
COc1cc(OC)cc(C(=O)N2CCC(N3CCN(c4ccccc4)CC3)CC2)c1 | 82* | -1 | nt | 3 | -11
COc1ccccc1NC(=O)CSc1nc(N)c(-c2ccccc2)c(=O)[nH]1 | -13 | 6 | -1 | 0 | 24
CC(=O)NCCC(=O)Nc1cc(S(=O)(=O)N2CCOCC2)ccc1Oc1ccccc1 | -1 | -8 | -2 | -9 | 0
O=C(O)c1ccc(-c2ccc(-c3ccccc3)cc2)s1 | -2 | -6 | -5 | 1 | 16
Cc1nnc(NC(=O)CSc2ncc(-c3ccccc3)[nH]2)s1 | 62 | -6 | 0 | -9 | 2
O=C(Nc1cccc2ccccc12)c1ccc(F)cc1 | -8 | 52* | -1 | -2 | 2
Clc1ccc(CSc2ncnc3c2ncn3C2CCCCO2)cc1 (centres undefined) | nt | -3 | 0 | -3 | 1
COc1ccc(C(=O)NC(Nc2ccc(C)cc2)C(Cl)(Cl)Cl)cc1 (centres undefined) | 46 | -4 | -4 | 1 | 0
O=C(NCC(c1cccnc1)N1CCN(c2ccccc2)CC1)c1ccco1 (centres undefined) | 99* | -3 | -2 | -1 | 15
CCN(CCNC(=O)Cn1cc2c(n1)CCCC2)c1ccccc1 | 99* | -3 | 1 | 15 | 6
O=S(=O)(Nc1cccc(-n2cnnn2)c1)c1ccc(F)cc1 | nt | -1 | -2 | 1 | 0
Cc1ccc(NC(=O)CSCC(=O)NCc2ccco2)cc1 | 34 | -1 | -2 | 13 | 0
COc1ccc(CSc2nc(O)cc(=O)n2CC(C)C)cc1F | 99* | nt | 0 | -1 | -6
O=C(COc1cc(Cl)ccc1Cl)Nc1nnc(C2CC2)s1 | 7 | 37* | -1 | -1 | 0
CCN(C(=O)c1ccc(NC(=O)Cc2ccccc2)cc1)c1ccccc1 | -18 | 48* | -1 | 1 | 4
O=C(Nc1ccc(N2CCOCC2)cc1)NC1CCCCC1 | 11 | 1 | -2 | 4 | 34
CCc1cc(-c2n[nH]c(=S)n2C(C)c2ccccc2)cs1 (centres undefined) | 94* | nt | -3 | -3 | -9
C=CCn1c(N)cc(=O)nc1SCC(=O)Nc1ccc(C)cc1 | 99* | -1 | 1 | nt | 2
Cc1cc(O)c(C(C)C)cc1N=Nc1ccccc1C(=O)O | 54 | 1 | 1 | 27 | 10
CCC1CCCCN1S(=O)(=O)c1ccc(C(=O)Nc2nnc(C3=COCCO3)o2)cc1 (centres undefined) | 95* | 0 | 0 | 1 | 10
NS(=O)(=O)c1ccc2nc(NC(=O)c3ccc4c(c3)OCCO4)sc2c1 | -1 | 63* | -1 | -1 | 11
O=C(C1CCOCC1)N1CCCC(N2CCN(c3ccc(F)cc3)CC2)C1 (centres undefined) | 94* | -1 | -2 | 3 | 6
CCOC(=O)c1cc(C#N)c(N2CCN(c3ccc(OC)cc3)CC2)[nH]c1=O | 93* | -6 | -2 | 0 | 8
NS(=O)(=O)c1ccc(Sc2nc3ccccc3s2)c([N+](=O)[O-])c1 | 98* | nt | 0 | 14 | -4
CC1Cc2ccccc2N1S(=O)(=O)c1cccc(C(=O)N2CCN(c3ncccn3)CC2)c1 (centres undefined) | -4 | 3 | 0 | 2 | 30
